From ChEMBL document CHEMBL1143676, “2,4,6-Trisubstituted pyridines: Synthesis, topoisomerase I and II inhibitory activity, cytotoxicity, and structure-activity relationship” (Bioorg Med Chem, 2007)
The source made the active and inactive calls. The calls are words filed in the database; no cut-off is given here.

Tests used:
Bos taurus [1] = species: Bos taurus; experiment: Inhibition of calf thymus topoisomerase 1 assessed as relaxation of supercoiled plasmid DNA at 20 uM
Summary of the method: (§1)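 Compound was added at 20 or 100 μM and the mix incubated 30 min at 37 °C. Reactions were stopped with SDS/bromophenol blue/glycerol dye, run on 1% agarose in TAE for 1 h, and stained with ethidium bromide.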

Bos taurus [2] = species: Bos taurus; experiment: Inhibition of calf thymus topoisomerase 1 assessed as relaxation of supercoiled plasmid DNA at 100 uM; summary of the method: as §1
Homo sapiens [3] = species: Homo sapiens; experiment: Inhibition of human topoisomerase 2 at 20 uM
Homo sapiens [4] = species: Homo sapiens; experiment: Inhibition of human topoisomerase 2 at 100 uM
A549 = experiment: Cytotoxicity against human A549 cells after 48 hrs by SRB method; type: functional, cell-based; conditions: A549, 48 h
Summary of the method: (§2)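 SRB assay following the NCI protocol. Cells were kept in log growth with a medium change 24 h before the assay, then trypsinized and seeded at 5 × 10³ (A549, HCT15), 1 × 10⁴ (SK-MEL-2) or 2 × 10⁴ (SK-OV-3) cells/well. After 24 h preincubation at 37 °C in 5% CO₂, compounds in DMSO were added as six 3-fold dilutions (final DMSO <0.5%) for 48 h. Cells were fixed in cold 10% TCA and stained with 0.4% SRB. Bound dye was dissolved in 10 mM Tris (pH 10.5) and absorbance read at 520 nm. Survival fractions came from regression of viability against concentration.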

SK-OV-3 = experiment: Cytotoxicity against human SKOV3 cells after 48 hrs by SRB method; type: functional, cell-based; conditions: SK-OV-3, 48 h; summary of the method: as §2
SK-MEL-2 = experiment: Cytotoxicity against human SK-MEL-2 cells after 48 hrs by SRB method; type: functional, cell-based; conditions: SK-MEL-2, 48 h; summary of the method: as §2
HCT-15 = experiment: Cytotoxicity against human HCT15 cells after 48 hrs by SRB method; type: functional, cell-based; conditions: HCT-15, 48 h; summary of the method: as §2

| SMILES | Activity (Homo sapiens [3]) | Activity (Homo sapiens [4]) | IC50 (A549) [µM] | IC50 (SK-OV-3) [µM] | IC50 (SK-MEL-2) [µM] | IC50 (HCT-15) [µM] | also measured |
| --- | --- | --- | --- | --- | --- | --- | --- |
| c1ccc(-c2cc(-c3ccsc3)cc(-c3cccs3)n2)nc1 |  |  |  |  |  |  | Activity (Bos taurus [1]): Active; Activity (Bos taurus [2]): Active |
| c1cncc(-c2cc(-c3ccncc3)nc(-c3cccs3)c2)c1 | Active | Active |  |  |  |  |  |
| c1cc(-c2cc(-c3ccoc3)cc(-c3ccsc3)n2)ccn1 | Active | Active |  |  |  |  |  |
| c1cncc(-c2cc(-c3ccsc3)cc(-c3cccs3)n2)c1 |  |  | 2.73 | 7.49 | 5.61 | 4.06 |  |
| c1cc(-c2cc(-c3ccsc3)cc(-c3ccsc3)n2)ccn1 |  |  | 27.8 | 9.86 | 9.76 | 2.54 |  |
| c1coc(-c2cc(-c3cccs3)cc(-c3ccncc3)n2)c1 |  |  |  |  |  |  | Activity (Bos taurus [1]): Active; Activity (Bos taurus [2]): Active |
| c1cncc(-c2cc(-c3ccncc3)nc(-c3ccco3)c2)c1 |  |  |  |  |  |  | Activity (Bos taurus [1]): Active; Activity (Bos taurus [2]): Active |
| COc1cc([C@@H]2c3cc4c(cc3[C@@H](O[C@@H]3O[C@@H]5CO[C@@H](C)O[C@H]5[C@H](O)[C@H]3O)[C@H]3COC(=O)[C@H]23)OCO4)cc(OC)c1O [ETOPOSIDE] |  |  | 0.32 | 1.72 | 0.3 | 2.43 |  |
| c1coc(-c2cc(-c3ccoc3)cc(-c3ccncc3)n2)c1 | Active | Active |  |  |  |  |  |
| c1csc(-c2cc(-c3ccoc3)cc(-c3ccncc3)n2)c1 | Active | Active |  |  |  |  |  |
| c1csc(-c2cc(-c3ccncc3)nc(-c3cccs3)c2)c1 |  |  | 4.16 | 5.75 | 3.68 | 1.72 |  |
| c1cncc(-c2cc(-c3ccco3)cc(-c3cccs3)n2)c1 |  |  | 14.5 | 5.9 | 1.95 | 5.87 |  |
| c1csc(-c2cc(-c3ccncc3)nc(-c3ccsc3)c2)c1 |  |  | 5.69 | 14.5 | 8.94 | 3.79 |  |
| c1cc(-c2cc(-c3ccncc3)nc(-c3ccsc3)c2)ccn1 | Active | Active |  |  |  |  |  |
| c1csc(-c2cc(-c3ccsc3)cc(-c3ccncc3)n2)c1 |  |  |  |  |  |  | Activity (Bos taurus [1]): Active; Activity (Bos taurus [2]): Active |
| c1coc(-c2cc(-c3ccncc3)nc(-c3cccs3)c2)c1 |  |  | 10.9 | 8.69 | 5.43 | 4.18 |  |
| c1coc(-c2cc(-c3ccsc3)cc(-c3ccncc3)n2)c1 | Active | Active |  |  |  |  |  |
| c1ccc(-c2cc(-c3ccoc3)cc(-c3ccco3)n2)nc1 | Active | Active |  |  |  |  |  |
